Screens: PubChem BioAssay, Sanford-Burnham Center for Chemical Genomics
Sampled rows, rich in hits. Any-hit rate of the full collection: about 1.8%.
LMPTP inh – LMPTP (human) inhibition; P24666; hit rate 0.22% among 360,000; inhibition, % at 20 µM; recombinant LMPTP-A, OMFP fluorogenic substrate, fluorescence intensity; AID 651560;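 active means compounds that cut the enzyme signal by at least half of the control window in the single-dose screen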;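 further: plate controls were DMSO wells with enzyme plus substrate for no effect and substrate without enzyme for full effect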
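Test system: LMPTP-A, protein tyrosine phosphatase of low molecular weight; Input: 0.625 nM enzyme; Incubation: 50 min dark incubation at room temperature; Signal: endpoint fluorescence intensity from OMFP dephosphorylation; Read-out basis: % inhibition versus control wells.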
SUMO1 PPI mod – alters human SUMO1 binding to SIM partners; P63165; SUMO1 binding to a labelled peptide, TR-FRET, 1 h; inhibition, % at 20 µM; hit rate 0.33% among 360,000; AID 602429; in the data active means inhibition above about 37%
STEP inh – STEP (human) phosphatase inhibition. inhibition, % at 20 µM. recombinant STEP, OMFP fluorogenic substrate, fluorescence. P54829. hit rate 0.25% among 360,000. AID 588621;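 active means inhibition at 20 µM, scaled per plate between control wells, above about 37%, limit read from the data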;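 further: 0% = DMSO with enzyme and substrate and 100% = substrate only without enzyme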
Target sequence (P54829 whole entry, looked up): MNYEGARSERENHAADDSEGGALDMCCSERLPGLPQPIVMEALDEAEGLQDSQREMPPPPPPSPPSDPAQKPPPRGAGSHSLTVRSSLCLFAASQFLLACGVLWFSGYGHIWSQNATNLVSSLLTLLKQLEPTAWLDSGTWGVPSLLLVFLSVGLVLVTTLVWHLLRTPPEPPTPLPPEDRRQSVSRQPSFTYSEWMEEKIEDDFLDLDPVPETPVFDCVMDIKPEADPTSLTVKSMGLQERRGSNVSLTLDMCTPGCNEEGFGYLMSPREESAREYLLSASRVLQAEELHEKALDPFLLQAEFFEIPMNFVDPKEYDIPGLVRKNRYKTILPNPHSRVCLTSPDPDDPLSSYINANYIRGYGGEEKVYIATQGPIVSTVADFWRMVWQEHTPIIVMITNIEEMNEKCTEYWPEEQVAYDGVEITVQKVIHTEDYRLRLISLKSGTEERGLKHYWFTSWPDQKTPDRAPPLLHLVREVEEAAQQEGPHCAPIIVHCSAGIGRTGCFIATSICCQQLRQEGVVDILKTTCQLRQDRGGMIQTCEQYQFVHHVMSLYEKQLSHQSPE
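medium = Bis-Tris buffer pH 6.0, 2.5 mM DTT, 0.005% Tween 20 | test system = STEP (striatal-enriched tyrosine phosphatase) enzyme, cell-free | measure = normalized % inhibition | compound dosing = 20 µM, 1% DMSO | also added = 25 µM OMFP | schedule = reaction 20 min, ambient temperature | measured by = fluorescence read at 480 nm ex / 540 nm em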
DNMT1 block – blocks human DNA methyltransferase DNMT1; DNMT1 molecular beacon, Hinp1I cleavage, fluorescence; inhibition (reported as % activation of signal), % at 10 µM; hit rate 0.83% among 360,000; AID 588458; in the data active means inhibition above about 50%
Scp-1 inhibitor – blocks human Scp-1 phosphatase activity | Q9GZU7 | AID 493091 | hit rate 0.88% among 340,000 | inhibition, % at 20 µM | Recombinant Scp1, phosphopeptide, malachite green phosphate absorbance;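 active means inhibition above about 50% at 20 µM, limit read from the data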;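 further: plate controls were DMSO wells with enzyme for no effect and wells lacking enzyme for full effect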
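Material – SCP-1 phosphatase catalytic domain, residues 76-261 · Buffer or medium – Acidic Tris acetate buffer with magnesium and detergent · Also added – Phospho 17-mer peptide substrate · Compound – single 20 µM dose, 1% DMSO · Times – 45 min room-temperature reaction, 5 min colour, 30 min stabiliser · Technique – Phosphate-binding colour reagent, absorbance read at 630 nm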
HKDC1 inhibitor – HKDC1 (human) hexokinase inhibition | hit rate 0.16% among 340,000 | inhibition, % at 20 µM | AID 493160 | Q2TB90 | recombinant HKDC1, G6PDH/diaphorase resazurin coupled fluorescence;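 active means inhibition above about 35% when tested at 20 µM, limit read from the data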;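 further: plate controls were DMSO wells with enzyme for no effect and DMSO wells lacking enzyme for full effect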
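Material – in-house recombinant HK5 (HKDC1) enzyme · Quantity – HKDC1 at 5 µg/mL · Buffer or medium – pH 8.0 Tris buffer with 10 mM MgCl2 · Reagent – glucose with 1 mM ATP · Dosing – single 20 µM dose · Times – reaction time 90 min, room temperature, protected from light · Technique – resorufin fluorescence at 613 nm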
Scp1 confirm – confirmation of human Scp-1 phosphatase inhibitors; AID 540281; inhibition, % at 20 µM; hit rate 61% among 2,500; recombinant SCP-1 catalytic domain, phosphate release, malachite green absorbance; shares compounds with Scp-1 inhibitor;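 further: plate controls were DMSO with enzyme for no effect and buffer wells lacking enzyme for full effect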
Scp-1 MG ctr – colorimetric interference in Scp-1 counter-screen; shares compounds with Scp-1 inhibitor; Colorimetric interference counterscreen, malachite green absorbance 630 nm; apparent inhibition (interference), % at 20 µM; 2,500 tested, under 10 active; AID 540313;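 further: compounds added after enzyme reaction finished so only phosphate colour detection is probed; plate controls were DMSO wells with completed Scp-1 reaction for no effect and substrate wells lacking enzyme for full effect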
Scp1 DSF – binds human Scp-1, shifting its melting temperature | AID 540329 | shares compounds with Scp-1 inhibitor | Recombinant SCP1, Sypro Orange thermal shift Tm | thermal shift relative to vanadate control, % at 40 µM | hit rate 25% among 1,500;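 active means substances whose mean melting-temperature shift, as a percentage of the reference inhibitor's shift, reaches about 5.3%, limit read from the data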;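 further: 0% = Tm of DMSO wells and 100% = Tm with sodium orthovanadate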
An asterisk follows results filed as active; x = not tested or not shown.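 How the source made its calls, unless noted: active means inhibition of at least 30% at 20 µM; inactive means the rest.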

SMILES	LMPTP inh	SUMO1 PPI mod	STEP inh	DNMT1 block	Scp-1 inhibitor	HKDC1 inhibitor	Scp1 confirm	Scp-1 MG ctr	others
CCSc1nnc(NC(=O)C2CCCCC2)s1	-0.9	-1.7	-3.7	0.6	-1.3	-5.2	x	x
Cc1ccc(S(=O)(=O)/N=C2\C=C(NS(=O)(=O)c3ccccc3)C(=O)c3ccccc32)cc1	2.3	10.1	-3.9	3.7	-15.2	28.7	x	x
O=C(COC(=O)c1ccc(O)cc1O)Nc1cccc2ccccc12	-0.2	-0.8	-1.1	10.0	11.4	0.5	x	x
O=C(O)CCN1C(=O)/C(=C2\C(=O)N(Cc3ccc(F)cc3)c3ccccc32)SC1=S	81.9*	14.4	93.0*	4.2	88.2*	17.8	61.4*	-17.0	Scp1 DSF=8.8*
Cc1sc2ncn(CC(=O)N3CCCCC3)c(=O)c2c1C	-1.4	2.6	1.3	2.6	-4.0	-5.6	x	x
O=C(CNC1CCCCCC1)Nc1ccccc1N1CCCCC1	-0.3	-1.1	0.6	0.1	89.9*	1.4	-9.0	-10.9
CCC(C)NC(=O)C1CCC(CNS(=O)(=O)c2ccccc2)CC1 (stereo not drawn)	1.1	-2.3	-0.9	-0.7	2.7	-1.4	x	x
CC1(C(=O)O)CCC(C(=O)N2CCCCC2)C1(C)C (stereo not drawn)	-2.0	3.1	1.8	2.4	1.6	-3.5	x	x
O=C(Cc1ccccc1)NN1C(=O)C2C3C=CC(C3)[C@@H]2C1=O (stereo partly drawn)	-0.3	0.5	-3.9	-1.0	9.8	17.6	x	x
COc1ccc([C@H]2CC(=O)C=C(/C=C/c3ccc(C(F)(F)F)cc3)C2)cc1	3.1	-5.5	8.6	6.4	-7.1	1.6	x	x
CCSC1=N/C(=C\c2ccc3c(c2)OCO3)C(=O)S1	1.6	-10.0	-0.1	3.0	-4.2	1.3	x	x
O=C(CCNC(=O)c1ccco1)Nc1ccc(Cl)c(C(F)(F)F)c1	1.2	0.9	-2.0	2.9	-3.1	3.2	x	x
CCn1cc(C(=O)NCc2ccco2)c(=O)c2cc(F)c(N3CCN(C(=O)c4ccco4)CC3)cc21	5.5	15.5	2.8	5.9	57.6*	5.2	36.9*	-10.9	Scp1 DSF=-10.1
O=C(O)CCC(=O)N1CCN(Cc2ccc3c(c2)OCO3)CC1	-0.9	-1.3	0.8	7.3	45.6	-5.2	x	x
COc1ccc(C(CNS(=O)(=O)c2ccc(NC(C)=O)c(OC)c2)N2CCCCC2)cc1 (stereo not drawn)	0.1	-5.8	-0.3	4.1	50.2*	-7.6	-16.0	-17.5
C[C@H](NC(=O)OC(C)(C)C)C(=O)N/N=C/c1ccc2nccnc2c1	1.0	-13.7	0.8	5.1	-16.4	-3.8	x	x
CCN1CCN(CCCNC(=O)C2CCN(c3nnc(-n4c(C)ccc4C)s3)CC2)CC1	-8.2	-28.9	-3.4	0.1	-8.0	-7.8	x	x
CCc1c(C)c(C#N)c2nc3ccccc3n2c1NCCN(C)C	-0.2	-10.0	-2.4	-1.3	-0.3	-10.8	x	x
O=C(CNS(=O)(=O)c1ccccc1)Nc1ccccc1Br	-0.4	2.4	-3.6	1.4	50.2*	-1.3	-16.2	-17.2
COc1cc(/C=C/c2cccc[n+]2C)ccc1OCC(=O)Nc1cccc(Cl)c1	1.7	-27.3	-0.3	-1.6	70.3*	-1.8	32.4*	-5.7	Scp1 DSF=-5.6
O=C(O)C(F)=C(c1ccccc1)c1ccccc1	-3.0	4.0	1.7	1.2	52.0*	-6.0	-10.5	-6.8
O=C(NCc1ccco1)c1ccc2c(=O)n(Cc3ccco3)c(SCC(=O)N3CCCC3)nc2c1	9.1	18.1	4.3	29.7	100.6*	-9.0	70.0*	-13.4	Scp1 DSF=-21.8
CC(=O)c1ccc(NC(=O)c2cccc(N3C(=O)c4ccccc4C3=O)c2)cc1	55.2*	83.6*	98.0*	40.2	96.5*	9.6	47.6*	-13.1	Scp1 DSF=-14.8
